Screening data (PubChem)
An excerpt weighted towards active compounds, which were near 2.3% of everything screened.
MEKK2wt PB1 HTS – modulators of MEK5 binding to wildtype MEKK2, primary screen, biochemical, multiplex bead flow cytometry, Alexa488-MEK5; Alexa488-MEK5 binding to MEKK2 WT; actives lie on both sides; binding response (% of control), % at 10 µM; 290,000 compounds, 1.1% hits; AID 1531, 2009; in the data active = binding response below about 67% or above about 130%
ABCG2 block – ABCG2 efflux pump inhibitors, primary screen, multiplex with ABCB1, IgMXP3 cells, flow cytometry; Broad substrate specificity ATP-binding cassette transporter ABCG2 (Homo sapiens), Q9UNQ0; JC-1 efflux; inhibition, % at 6.6 µM; 190,000 compounds, 0.1% hits; AID 1325, 2008;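 active = inhibition above 80%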;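 also: 0% = DMSO and 100% = nicardipine control wells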
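System: two drug-resistant human cell lines, ABCG2 and ABCB1; controls: nicardipine high and DMSO low controls; times: 10 min exposure at 25 °C with rotation, no wash; detection: flow cytometry of retained JC-1 fluorescence; read-out basis: percent efflux inhibition, scaled nicardipine 100% to DMSO 0%; doses: one concentration, 6.6 µM final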
MEKK3 PB1 HTS – modulators of MEKK3-MEK5 PB1 binding, primary screen, biochemical, wildtype MEKK3, multiplex bead flow cytometry, Alexa488-MEK5. Mitogen-activated protein kinase kinase kinase 3 (Homo sapiens), Q99759. bead-based flow cytometry, Alexa488-MEK5 binding to MEKK3; actives lie on both sides; 0 = blocked by unlabeled MEK5, 100 = vehicle. binding response (% of control), % at 10 µM. 290,000 compounds, 1.4% hits. AID 1529, 2009;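 active = binding response more than 3 SD above or below the average of its plate-row segment, actives on both sides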;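 also: Alexa488 bead fluorescence after subtracting the streptavidin-only scavenger bead signal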
ABCB1 block – ABCB1 efflux pump inhibitors, primary screen, cell-based, multiplex, flow cytometry, ABCG2 counter-screen. ATP-dependent translocase ABCB1 (Homo sapiens), P08183. AID 1326, 2008. inhibition, % at 6.6 µM. CCRF-Adr cells, JC-1 efflux. 190,000 compounds, 0.067% hits; in the data active = inhibition above about 40%;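 also: 0% = vehicle and 100% = reference inhibitor; higher value means more JC-1 retained so stronger ABCB1 efflux block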
MEKK2mut PB1 HTS – MEK5 binding signal on mutant MEKK2 PB1, primary screen, biochemical, multiplex bead flow cytometry, Alexa488-MEK5. Alexa488-MEK5 binding to MEKK2 mutant. AID 1530, 2009. 290,000 compounds, 0.35% hits. percent response, % at 10 µM; in the data active = percent response above about 24%, passing the limit was not always enough
MEKK2wt confirm – modulators of MEK5 binding to wildtype MEKK2, confirmation, biochemical, single concentration, multiplex bead flow cytometry | Alexa488-MEK5 binding to MEKK2 WT; actives lie on both sides | shares compounds with MEKK3 PB1 HTS | 5,900 compounds, 2.4% hits | binding response (% of control), % at 10 µM; in the data active = binding response below about 16% or above about 210%; inactive = in between
MEKK2mut confirm – mutant MEKK2 PB1-MEK5 binding signal retest – biochemical, single concentration, multiplex bead flow cytometry, confirmation. shares compounds with MEKK3 PB1 HTS. Alexa488-MEK5 binding to MEKK2 mutant. percent response, % at 10 µM. 5,900 compounds, 2% hits. AID 1893, 2009; in the data active = percent response mostly above about 71%, no sharp cut-off; inactive = mostly below about 38%;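 also: higher means compound restores mutant binding toward wildtype level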
MEKK3-MEK5 inh – MEKK3 wild-type PB1 binding to MEK5, inhibitors, confirmation, biochemical, bead multiplex flow cytometry, single concentration, wildtype. shares compounds with MEKK3 PB1 HTS. Alexa488-MEK5 binding to MEKK3; stronger effect = lower value. binding response (% of control), % at 10 µM. 5,900 compounds, 1.8% hits;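 active = binding response below 72% of control, or above a set upper limit, though filed actives all read lower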;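 also: 100% = DMSO only wells and 0% = binding blocked by excess unlabeled MEK5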
Active calls of the source: *; nt = no result shown; [ ] = dose if it differs, or a comment.

SMILES	MEKK2wt PB1 HTS	ABCG2 block	MEKK3 PB1 HTS	ABCB1 block	MEKK2mut PB1 HTS	MEKK2wt confirm	MEKK2mut confirm	MEKK3-MEK5 inh
CCOC(=O)CC1(NC(=O)C2CCC(=O)N(Cc3ccccc3OC)C2)CCCCC1 (configuration not stated)	96	nt	100	nt	1	nt	nt	nt
Cc1cc2c(cc1S(=O)(=O)N1CCN(c3cccc(C(F)(F)F)c3)CC1)OCC(=O)N2	98	nt	100	nt	-1	nt	nt	nt
COc1nc(-c2ccccc2)ccc1-c1noc(-c2ccccc2)n1	100	-1	105	0	1	nt	nt	nt
CN(C)CCCNc1ncnc2oc(-c3ccccc3)c(-c3ccccc3)c12	134*	nt	107	nt	19	115	14	100
CC(=O)Nc1ccc(S(=O)(=O)Nc2cccc(-c3csc(C)n3)c2)cc1	98	-2	100	0	-5	nt	nt	nt
COc1ccccc1Nc1nc(NCCCN(C)C)nc(N)c1[N+](=O)[O-]	145*	nt	111	nt	47	144	29	103
CCN1C(=O)/C(=C/C=C2\N(CC)c3cc(S(=O)(=O)N(C)C)ccc3N2c2ccccc2)SC1=S	53*[inhibitor]	nt	81	nt	-4	39	-22	76
O=C(Nc1ccc(Cl)cc1)C1CCCN(c2cnccn2)C1 (configuration not stated)	105	nt	106	nt	4	nt	nt	nt
NC1=NC[C@H](Cc2ccc(O)cc2)N1CCC12CC3CC(CC(C3)C1)C2	138*	nt	108	nt	21	128	8	100
CCCn1c(C(C)Nc2nc(-c3cc(Cl)c(N)c(Cl)c3)cs2)nc2cc(Cl)c(N3CCCCC3)cc21 (configuration not stated)	95	nt	101	nt	-2	nt	nt	nt
CCOC(=O)C(OC(=O)c1sc(=S)n(C)c1C)C(C)=O (configuration not stated)	107	6	101	0	10	nt	nt	nt
COc1cc(C(=O)N2CCN(Cc3ccc4c(c3)OCO4)CC2)cc(OC)c1OC	102	nt	99	nt	28*	98	-1	102
COC(=O)C1CCN(C(=O)CN2C(=O)NC(CCc3ccccc3)C2=O)CC1 (configuration not stated)	124	0	122*	0	9	99	-1	103
Cc1ccccc1NC(=O)OCc1ccccc1	105	nt	103	nt	10	nt	nt	nt
CCOC(=O)N1CCN(C(=O)C2CCN(C(=O)c3cc(OC)cc(OC)c3)CC2)CC1	103	1	142*	0	1	108	4	101
CCCOP(=O)(c1ccccc1)c1ccccc1	106	6	141*	1	0	97	-6	99
CC1=C(C(=O)O)N2C(=O)C(NC(=O)c3ccn(C)n3)C2SC1 (configuration not stated)	106	8	106	0	5	nt	nt	nt
CC(=O)Nc1ccc(N2C(=O)CSC2c2ccc(F)cc2)cc1 (configuration not stated)	80	0	81*[inhibitor]	0	-4	99	0	100
NCCSc1c(-c2ccc(F)cc2)[nH]c2ccccc12	107	nt	94	nt	1	nt	nt	nt
CC(C)(C)n1cnc2cc(NCc3ccc(Br)cc3)ccc21	137*	nt	112	nt	20	145	35	105
CCN(CC)c1ccc2nc3c4ccccc4c(=O)cc-3oc2c1	53*[inhibitor]	nt	89	nt	-26	76	-14	96
CC(=O)OCCNc1cc(SCc2ccco2)c2nonc2c1[N+](=O)[O-]	113	8	146*	2	1	107	6	106
NS(=O)(=O)c1ccc(CNC(=S)NC2CCCCC2)cc1	94	nt	97	nt	-3	nt	nt	nt
COc1cc(Br)c(-c2sc(Nc3ccccc3)n[n+]2-c2ccc(F)cc2)cc1OC	133	nt	104	nt	34*	149	32	103
CCCCCCCNC(=O)C1(CC2CC(c3ccc(Cl)cc3)=NO2)CCN(C(=O)Cc2ccc(F)cc2)CC1 (configuration not stated)	98	nt	101	nt	2	nt	nt	nt
SMILES	MEKK2wt PB1 HTS	ABCG2 block	MEKK3 PB1 HTS	ABCB1 block	MEKK2mut PB1 HTS	MEKK2wt confirm	MEKK2mut confirm	MEKK3-MEK5 inh
CCc1ccc(S(=O)(=O)c2nnn3c2nc(N2CCOCC2)c2ccccc23)cc1	96	nt	99	nt	-1	nt	nt	nt
COc1cccc(NC(=O)C(NCCc2ccc(S(N)(=O)=O)cc2)c2ccccc2)c1 (configuration not stated)	96	nt	101	nt	2	nt	nt	nt
O=C(O)c1cc(-c2ccc(Cl)cc2)n(-c2ccc(F)cc2)n1	100	nt	103	nt	2	nt	nt	nt
COC(=O)c1cc(CNC(=O)Cc2ccsc2)ccc1OC	97	nt	101	nt	3	nt	nt	nt
CCOc1cc(C(=S)N2CCOCC2)ccc1OC	95	3	99	0	0	nt	nt	nt
COc1ccc(CN2CC(C(=O)NCCCN3CCCCC3)CC2=O)cc1 (configuration not stated)	103	nt	104	nt	2	nt	nt	nt
CCS(=O)(=O)N1CCN(c2ccc(S(=O)(=O)N3CCOCC3)cc2)CC1	50	1	48*[inhibitor]	0	-15	101	0	103
O=C(CNC(=O)c1cccs1)N/N=C/c1cccc(Cl)c1	98	nt	96	nt	2	nt	nt	nt
Nc1c2c(nc3ccc(Br)cc13)N(c1ccccc1)CC2	117	0	104	-1	6	nt	nt	nt
CN(C)CCN1C(=O)c2oc3ccccc3c(=O)c2C1c1ccc(F)cc1 (configuration not stated)	-1.0*[inhibitor]	1	2.0*[inhibitor]	0	-26	110	14	105
Cc1cccc(C(=O)N(Cc2cccs2)C2CCS(=O)(=O)C2)c1 (configuration not stated)	100	nt	102	nt	3	nt	nt	nt
O=C(NNC(=S)Nc1ccc(Br)cc1)c1ccc(N2CCOCC2)c([N+](=O)[O-])c1	112	4	137*	0	0	104	0	102
Cc1ccc2nc(N(CCCN(C)C)C(=O)CCc3ccccc3)sc2c1	137	2	139*	0	5	139	12	102
